The series in a line: Toxicity liver stage against HepG2, at 10uM. The series is classed as cell-based. Details: test concentration 10 uM, cell line HepG2-A16-CD81EGFP. The following applies: human, HepG2-A16-CD81EGFP cells; read-out: INHIBITION
The procedure, abridged: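 Uninfected HepG2-A16-CD81EGFP cells, 3 × 10^3 per well, 1536-well, plated on prespotted compound at 10 μM final, parasite-free screening media added to match infected plates; puromycin 10 μM positive, DMSO 0.5% negative; run in parallel with 48 h PbLuc assay at 37 °C, 5% CO2; viability by CellTiter-Glo luminescence, normalized to controls.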
In the case of `COCCN(Cc1nccs1)C(=O)c1cc(-c2ccc(C)s2)n[nH]1`, the cytotoxicity at 10 µM was -8.84%. With `CC(C)c1nccn1-c1cncc(C2CCCN(C3CCCC3)C2)n1` (configuration not stated), the cytotoxicity at 10 µM was -6.63%. The figure for `CN1CCN(Cc2cnc3n2CCN(C(=O)c2cnccn2)C3)CC1` is -65.1%; for `CC(C)NC(=O)C1Cc2nc(-c3ccsc3)sc2N1CC1CC1` (configuration not stated) it is 6.61%; for `CCCc1cc(C(=O)N2Cc3ccccc3C2)[nH]n1` it is 2.02%.

In the case of `Cc1cc(C)n(Cc2cccc(C(=O)N3CCOCC3(C)C)c2)n1`, the cytotoxicity at 10 µM was -3.51%.

`O=C(C1CN(c2ncc(F)cn2)CC12CCOCC2)N1CCOCC1` (configuration not stated): the cytotoxicity at 10 µM amounted to 13.6%. The figure for `Cc1cc(C)cc(C2(C(=O)NC(C)Cn3ccnc3)CC2)c1` (configuration not stated) is -8.26%.

For the compound `CN(C)S(=O)(=O)N1CCCC1c1cccc(-n2ccnc2)n1` (configuration not stated), the cytotoxicity at 10 µM was -3.75%.

For `COc1ccccc1CC(C)N(C)S(C)(=O)=O` (configuration not stated), the cytotoxicity at 10 µM worked out at 14%. The figure for `Cc1ncc(CN2CCCC2)c2cc(C(=O)c3ccc(Br)cc3)oc12` is 1.46%; for `FC(F)(F)c1ccc(-n2ccnc2-c2cc3n(n2)CCNC3)cn1` it is -4.65%; for `COc1cc(-c2cccc3c2OC(CN)C3)cc(OC)c1OC` (configuration not stated) it is -42.6%.

As for `Cc1nc(C#N)c(N2CCC(c3nc(-c4ccccc4)no3)CC2)o1`, the cytotoxicity at 10 µM was -7.41%.

Take `OCC1CCCN1c1cc(NCc2ccccn2)ncn1` (configuration not stated): the cytotoxicity at 10 µM is -8.01%. As for `CC(C)Cc1cc(CNc2nc(-c3cccnc3)nc3c2CNC3)no1`, the cytotoxicity at 10 µM amounted to 1.95%. The figure for `CN(C(=O)Nc1ccncc1)C1CCN(c2ccccc2)C1=O` (configuration not stated) is -10.1%; for `Cc1ccc(C)c2c(=O)cc(CN3CC[C@@H](N)[C@H](O)C3)[nH]c12` it is 8.24%.

Consider `Cc1cccc(C(=O)Oc2cc(=O)n3cccc(C)c3n2)c1`, for which the cytotoxicity at 10 µM was determined as 1.11%. Turning to `CNc1ncc(CN(C)C(=O)CCc2cc3n(n2)CCCNC3)cn1`, the cytotoxicity at 10 µM is -13.5%. For the compound `Cc1cnn(CC(C)NCc2ccc(OCc3noc(C)n3)cc2)c1` (configuration not stated), the cytotoxicity at 10 µM amounted to 1.16%. With `NC(=O)CNC(=O)c1ccc(CNCc2ccc(F)cc2F)cc1`, the cytotoxicity at 10 µM is -43.4%. In the case of `COCCCNC(=O)Cc1cc(-c2ccc3c(c2)OCO3)on1` it was 57.7%; in that of `CCOc1cc(CNCCCn2ccnc2)cc(Cl)c1OCC`, 1.82%; in that of `Cc1cc(C)c2[nH]c(C(=O)NCCN3CCOC3=O)c(C)c2c1`, -0.2%. For `Cc1cc(CNC(=O)CCc2ccc(S(N)(=O)=O)cc2)no1`, the cytotoxicity at 10 µM stood at 7.81%. As for `CCOc1ccccc1-c1cc(N)[nH]n1`, the cytotoxicity at 10 µM stood at 5.75%. In the case of `CC1c2ncc(COCC3CCOCC3)n2CCN1C(=O)c1ccco1` (configuration not stated) it was -0.882%; in that of `CC(Cn1ccnc1)NC(=O)C1(c2cccc(Cl)c2)CC1` (configuration not stated), -19.3%. The figure for `CC(C)NC(=O)[C@H]1C[C@@H]2[C@@H](C1)OCCN2Cc1cccnc1` is 2.39%; for `Cc1ccc(-c2noc(CN3CCn4c(nnc4C4CC4)C3)n2)cc1` it is -9.04%. In the case of `CN(CCc1ccccc1)C(=O)CN1C(=O)OC[C@@H]1c1ccccc1` it was -47%.

For `COc1ccc(F)cc1C[S+]([O-])CC(=O)NCC(C)C` (configuration not stated), the cytotoxicity at 10 µM was -5.95%. The figure for `CC(C)(C)c1nc(CN2CCCC(Cn3cncn3)C2)cs1` (configuration not stated) is -4.54%; for `Clc1cccc(-n2cnnn2)c1N1CCOCC1` it is 9.43%; for `CCc1ccc(S(=O)(=O)NCCOc2ccc3nnc(C)n3n2)s1` it is -6.98%. In the case of `CC(C)c1ncc2c(n1)CN(CC(=O)Nc1ccncc1)CC2` it was -3.23%; in that of `CCOC[C@@H]1CC[C@H]2[C@H](CCN2S(=O)(=O)c2ccc(F)cc2)O1`, 1.39%; in that of `CCOc1ccc(Cl)cc1CCNC(=O)N1CCCC(CO)C1` (configuration not stated), 5.46%. The figure for `O=C(NCc1ccccn1)[C@@]12CCO[C@@H]1CCN(c1ncccn1)C2` is -98.4%. As to `COc1ccc(CN2CCC(c3nnc(-c4scnc4C)o3)CC2)cc1`, the cytotoxicity at 10 µM was -5.03%. In the case of `O=C1NCC[C@]12CN(Cc1ccncc1)C[C@H]2c1ccccc1` it was -147%; in that of `Cc1c[nH]nc1C1CCN(c2cnccn2)C1` (configuration not stated), 5.3%; in that of `CC(NC(=O)CCCc1nc(C(C)(C)C)no1)c1ccccn1` (configuration not stated), -5.81%. With `CC(=O)N1N=C(c2ccco2)OC1C(=O)N(CC(C)C)CC(C)C` (configuration not stated), the cytotoxicity at 10 µM was -1.31%. In the case of `CC(C1CCN(Cc2cnc(-c3cccs3)nc2)CC1)N(C)C` (configuration not stated) it was -11.3%; in that of `CC1(C)CNC(=O)CN(C(=O)COc2ccccc2)C1`, 1.4%. The figure for `CCS(=O)(=O)N1CCC2(CC(=O)N(c3cnn(C)c3)C2)C1` (configuration not stated) is 6.92%; for `COCc1nc(C2CC2)nn1-c1ccccc1Cl` it is -0.808%; for `CN(CC1(O)CCCN(c2ccccn2)C1)C(=O)CC1CCOCC1` (configuration not stated) it is -5.44%. The figure for `CC(C)(CCS(C)(=O)=O)CNC(=O)NC1CCCCC1(C)C` (configuration not stated) is 11.3%; for `COc1ccccc1C(NC(=O)C1CCC1)c1noc(C)n1` (configuration not stated) it is 0.338%; for `Cc1cc(Br)ccc1C(=O)N(C)CCNS(C)(=O)=O` it is -54.1%.

With `CCC(NC(=O)c1nn(C)cc1C(=O)O)c1ccccc1` (configuration not stated), the cytotoxicity at 10 µM is -7.41%. In the case of `CC1CN(Cc2ccccc2)CCCN1CCNS(C)(=O)=O` (configuration not stated) it was -3.72%; in that of `CC(C)c1nc(O)c2nnn(C[C@@H]3CCCN(Cc4cccs4)C3)c2n1`, 1.76%. In the case of `COCC(=O)N1CCc2cccc(S(=O)(=O)N3CCOCC3)c2C1` it was -5.42%. The figure for `Cc1cnn(CC2CCCN2Cc2nc(N)c3ccccc3n2)c1` (configuration not stated) is -29.5%. As for `Cc1nn(C)c(C)c1C1COCCN1c1ncnc2c(C)cccc12` (configuration not stated), the cytotoxicity at 10 µM is 6.54%. The figure for `Cc1nn(C)c(C)c1CCC(=O)NCc1csc(N2CCCC2)n1` is -4.55%; for `Fc1ccccc1Oc1nccnc1C1CCCN(C2CCOCC2)C1` (configuration not stated) it is -9.4%. The figure for `CS(=O)(=O)c1ccc(OCCNCc2cccc(Cl)c2)cc1` is -4.43%; for `O=C(c1cnc(C2CC2)s1)N1CCCC1Cn1cccn1` (configuration not stated) it is -5.09%; for `Cc1[nH]c(=O)[nH]c(=O)c1CC(=O)N1CCC(Oc2ccc(F)cc2)CC1` it is 4.42%.

As to `C=C(C)CNCC1(O)CCCN(Cc2ccc(F)c(F)c2)C1=O` (configuration not stated), the cytotoxicity at 10 µM is -1.12%. In the case of `O=C(Nc1nnc(C2CC2)s1)NC1CCOc2ccccc21` (configuration not stated) it was 24.2%; in that of `CCNCCC(Cc1ccccc1)c1ccco1` (configuration not stated), 5.31%; in that of `COCc1ncc(CN2CCC3(CCNC(=O)CC3)CC2)cn1`, -147%. In the case of `COc1ccc(Nc2nc(N)c(C(C)=O)s2)cc1OC` it was 1.8%.

Consider `O=C([C@H]1COC[C@H]2CN(C3CCCC3)C[C@H]21)N1CCOCC1`, for which the cytotoxicity at 10 µM is -105%. The figure for `Cc1cccn2cc(C[S+]([O-])Cc3noc(C(C)C)n3)nc12` (configuration not stated) is 6.13%; for `COc1ccc(C(=O)NC2CC2)c(OC)c1` it is -3.51%. In the case of `CCCNC(=O)Cn1cc(C#N)c(=O)c2cc(Br)ccc21` it was -0.842%; in that of `Cc1nc(CN2CCCC(N(C)Cc3nnsc3Cl)C2)no1` (configuration not stated), -4.36%; in that of `CC1CCN(C)c2ccccc2N1C(=O)c1ccc(=O)n(C)n1` (configuration not stated), 1.53%. The figure for `CCc1ccccc1-n1cc(O)c(C(=O)N2CCCCC2)n1` is 0.495%; for `CCC(C)NC(=O)CCNC(=O)Nc1ccc(-n2cncn2)c(F)c1` (configuration not stated) it is -0.22%. Regarding `CN1CCC(C)(CN(C)C(=O)c2ccc(CCC(C)(C)O)cc2)C1` (configuration not stated), the cytotoxicity at 10 µM is -11.2%. The figure for `Cc1nc(C)c(CC(=O)N2CCC(Oc3ccccc3)CC2)c(=O)[nH]1` is 1.98%; for `CN1CCOC(CNCc2coc(-c3cccc(F)c3)n2)C1` (configuration not stated) it is -29.3%. The figure for `O=C(c1ccc(F)cc1)N1C[C@H]2CCC[C@@]2(COCc2ccccn2)C1` is 2.06%; for `COCC1CN(Cc2ccc(C)o2)Cc2cnn(CC3CCOCC3)c21` (configuration not stated) it is 1.87%. The figure for `CS(=O)(=O)N1CC[C@H]2OCC[C@@]2(C(=O)NCc2ccccn2)C1` is -84.7%; for `CC(=O)N1CCN(Cc2c(C)sc3ccccc23)CC(O)C1` (configuration not stated) it is 14.4%.

Consider `COCc1cccc(NC(C)C(=O)N(C)Cc2ccccc2)c1` (configuration not stated), for which the cytotoxicity at 10 µM was -0.42%.

`CCCn1ncc(CN(Cc2cccnc2)Cc2ccsc2)c1C`: the cytotoxicity at 10 µM turned out to be 13.1%. Consider `Cn1c(SCc2noc(C(C)(C)C)n2)nnc1C1CCS(=O)(=O)C1` (configuration not stated), for which the cytotoxicity at 10 µM turned out to be 8.32%. The figure for `CCc1ccc(CCC(=O)N2CCOCC2c2ncon2)cc1` (configuration not stated) is -3.78%; for `Cc1ccc(C)c(NC(=O)N2C[C@H](N(C)C)C[C@H]2CO)c1` it is -0.861%. Regarding `O=c1[nH]c2ccccc2cc1CN(Cc1ccccn1)CC1CCCO1` (configuration not stated), the cytotoxicity at 10 µM was -4.84%. In the case of `CN(C)Cc1nc(C(C)(C)NC(=O)c2nc3ccccc3s2)no1` it was 8.61%; in that of `O=C(CCCNc1ncccn1)N1CCCC(n2cncn2)C1` (configuration not stated), -4.56%. In the case of `Cc1noc(Cl)c1CCC(=O)N1CCCCC1Cn1cccn1` (configuration not stated) it was -12.6%. On to `COc1c(CNC(c2ccc(F)cc2)C(C)(C)C)c(C)nn1C` (configuration not stated), for which the cytotoxicity at 10 µM came to 0.0161%. The figure for `CCc1ccc(CN2CCc3ncnc(N4CCOCC4)c3CC2)o1` is -2.05%. In the case of `Cc1ccc(-n2nnc(C(=O)NCC(F)(F)F)c2C2CC2)cc1` it was -6.94%; in that of `CCOCC(O)CN1CCN(C(=O)C2CCCC2)CC1` (configuration not stated), -13%.

Source of the values: ChEMBL document CHEMBL4513216, “Probing the Open Global Health Chemical Diversity Library for Multistage-Active Starting Points for Next-Generation Antimalarials” (ACS Infect Dis, 2020).
